Experimental data: ChEMBL document CHEMBL1123977, “Synthesis, receptor binding, and tissue distribution of (17 alpha,20E)- and (17 alpha,20Z)-21-[125I]iodo-19-norpregna-1,3,5(10), 20-tetraene-3,17-diol ” (1988)
Where “and” joins values, the source holds several entries; their conditions need not be identical. Equal values may be shown once.

What was measured:
Rattus norvegicus [1] = assay: In vivo deiodination in 1 hour after administration of compound; assay type: functional
How it was run: (§1)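 In immature female Fischer rats given 3 μCi (111 kBq) of 125I-steroid iv, deiodination was estimated from thyroid PDK at 1, 2 or 5 h, or at 2 h with 60 μg co-injected estradiol. Thyroid uptake after [125I]NaI injection at the same time interval was taken as 100%.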

Rattus norvegicus [2] = assay: In vivo deiodination in 2 hour after administration of compound; assay type: functional; how it was run: as §1
Rattus norvegicus [3] = assay: In vivo deiodination in 2 hour after administration of compound in presence of 60 microg of estradiol; assay type: functional; how it was run: as §1
Rattus norvegicus [4] = assay: In vivo deiodination in 5 hr after administration of compound; assay type: functional; how it was run: as §1
Rattus norvegicus [5] = assay: Mean uptake in adrenals 1 hr after intravenous injection of 3 microCi (111 kBq) of the compound; assay type: functional, Adrenal gland
How it was run: (§2)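 Immature female Fischer rats (24 days old, 55-60 g) had free access to food and water. They were warmed under an infrared lamp, then given 200 μL HPLC-purified 125I-labeled steroid (3 μCi, 111 kBq) in saline with 9% ethanol and 1% Tween 80 via the lateral tail vein. Where stated, 60 μg unlabeled estradiol was co-injected. Rats were killed at 1, 2 or 5 h. Tissues were KCl-washed, blotted, weighed and gamma-counted against a reference of the injectate. Results are PDK (% dose × kg/g), mean and SD of three rats.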

Rattus norvegicus [6] = assay: Mean uptake in adrenals 2 hr after intravenous injection of 3 microCi (111 kBq); assay type: functional, Adrenal gland; how it was run: as §2
Rattus norvegicus [7] = organism: Rattus norvegicus; assay: Effect of Co-injection with estradiol on the uterus to blood ratio (Co-injected with 60 microg of estradiol (E2)); assay type: functional
How it was run: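 Immature female Fischer rats (24 days, 55-60 g) received 3 μCi (111 kBq) 125I-labelled steroid iv via the lateral tail vein, in 200 μL 9% ethanol-saline with 1% Tween 80, co-injected with 60 μg unlabelled estradiol. Killed at 2 h. Uterus and blood were KCl-washed and gamma-counted as PDK. Ratio is the mean of three rats; % change is versus tracer-only animals.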

Rattus norvegicus [8] = assay: Mean uptake in uterus 2 hr after intravenous injection of 3 microCi (111 kBq); assay type: functional
How it was run: (§3)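 Immature female Fischer rats (24 days old, 55-60 g), food and water free. 3 μCi (111 kBq) HPLC-purified 125I-labeled steroid given iv via lateral tail vein in 200 μL saline containing 9% ethanol and 1% Tween 80; receptor-saturation group co-injected with 60 μg unlabeled estradiol. Sacrificed at set times; uterus washed with 0.154 M KCl, blotted, weighed, gamma counted against injected reference; expressed as PDK (% dose × kg/g), mean of three rats.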

Rattus norvegicus [9] = assay: Mean uptake in uterus 2 hr after intravenous injection of 3 uM Ci (111 kBq) in presence of 60 ug coinjected estradiol; assay type: functional; how it was run: as §3
Rattus norvegicus [10] = assay: Mean uptake in uterus 1 hr after intravenous injection of 3 microCi (111 kBq) of the compound; assay type: functional; how it was run: as §2
Rattus norvegicus [11] = assay: Mean uptake in uterus 5 hr after intravenous injection of 3 microCi (111 kBq); assay type: functional; how it was run: as §3
Rattus norvegicus [12] = assay: Mean uptake in blood 5 hr after intravenous injection of 3 microCi (111 kBq); assay type: functional; how it was run: as §2
Rattus norvegicus [13] = assay: Mean uptake in adrenals 2 hr after intravenous injection of 3 uM Ci (111 kBq) in presence of 60 ug coinjected estradiol; assay type: functional, Adrenal gland; how it was run: as §2
Rattus norvegicus [14] = assay: Mean uptake in adrenals 5 hr after intravenous injection of 3 microCi (111 kBq); assay type: functional, Adrenal gland; how it was run: as §2
Rattus norvegicus [15] = assay: Mean uptake in blood 2 hr after intravenous injection of 3 microCi (111 kBq); assay type: functional; how it was run: as §2
Rattus norvegicus [16] = assay: Mean uptake in blood 2 hr after intravenous injection of 3 microCi (111 kBq) in presence of 60 ug coinjected estradiol; assay type: functional; how it was run: as §2
Rattus norvegicus [17] = assay: Mean uptake in blood after intravenous injection of 3 microCi (111 kBq) of the compound; assay type: functional; how it was run: as §2
Rattus norvegicus [18] = assay: Mean uptake in brain 1 hr after intravenous injection of 3 microCi (111 kBq) of the compound; assay type: functional; how it was run: as §2
Rattus norvegicus [19] = assay: Mean uptake in brain 2 hr after intravenous injection of 3 microCi (111 kBq); assay type: functional; how it was run: as §2
Rattus norvegicus [20] = assay: Mean uptake in brain 2 hr after intravenous injection of 3 uM Ci (111 kBq) in presence of 60 ug coinjected estradiol; assay type: functional; how it was run: as §2
Rattus norvegicus [21] = assay: Mean uptake in kidneys 1 hr after intravenous injection of 3 microCi (111 kBq) of the compound; assay type: functional; how it was run: as §2
Rattus norvegicus [22] = assay: Mean uptake in kidneys 2 hr after intravenous injection of 3 microCi (111 kBq); assay type: functional; how it was run: as §2
Rattus norvegicus [23] = assay: Mean uptake in kidneys 2 hr after intravenous injection of 3 microCi (111 kBq) in presence of 60 ug coinjected estradiol; assay type: functional, Kidney; how it was run: as §2
Rattus norvegicus [24] = assay: Mean uptake in kidneys 5 hr after intravenous injection of 3 microCi (111 kBq); assay type: functional; how it was run: as §2
Rattus norvegicus [25] = assay: Mean uptake in liver 2 hr after intravenous injection of 3 microCi (111 kBq); assay type: functional; how it was run: as §2
Rattus norvegicus [26] = assay: Mean uptake in ovaries 5 hr after intravenous injection of 3 microCi (111 kBq); assay type: functional, Female gonad; how it was run: as §2
Rattus norvegicus [27] = assay: Mean uptake in spleen 1 hr after intravenous injection of 3 microCi (111 kBq) of the compound; assay type: functional; how it was run: as §2
Rattus norvegicus [28] = assay: Mean uptake in spleen 2 hr after intravenous injection of 3 microCi (111 kBq); assay type: functional; how it was run: as §2
Rattus norvegicus [29] = assay: Mean uptake in spleen 2 hr after intravenous injection of 3 microCi (111 kBq) in presence of 60 ug coinjected estradiol; assay type: functional; how it was run: as §2
Rattus norvegicus [30] = assay: Mean uptake in spleen 5 hr after intravenous injection of 3 microCi (111 kBq); assay type: functional; how it was run: as §2
Rattus norvegicus [31] = assay: Mean uptake in thyroid 2 hr after intravenous injection of 3 microCi (111 kBq); assay type: functional, Thyroid gland; how it was run: as §2
Rattus norvegicus [32] = assay: Mean uptake in thyroid 2 hr after intravenous injection of 3 microCi (111 kBq) in presence of 60 ug coinjected estradiol; assay type: functional, Thyroid gland; how it was run: as §2
Rattus norvegicus [33] = assay: Mean uptake in thyroid 1 hr after intravenous injection of 3 microCi (111 kBq) of the compound; assay type: functional, Thyroid gland; how it was run: as §2
Rattus norvegicus [34] = assay: Mean uptake in liver 2 hr after intravenous injection of 3 microCi (111 kBq) in presence of 60 ug coinjected estradiol; assay type: functional; how it was run: as §2
Rattus norvegicus [35] = assay: Mean uptake in liver 5 hr after intravenous injection of 3 microCi (111 kBq); assay type: functional; how it was run: as §2
Rattus norvegicus [36] = assay: Mean uptake in lungs 1 hr after intravenous injection of 3 microCi (111 kBq) of the compound; assay type: functional; how it was run: as §2
Rattus norvegicus [37] = assay: Mean uptake in lungs 2 hr after intravenous injection of 3 microCi (111 kBq); assay type: functional; how it was run: as §2
Rattus norvegicus [38] = assay: Mean uptake in lungs 2 hr after intravenous injection of 3 uM Ci (111 kBq) in presence of 60 ug coinjected estradiol; assay type: functional; how it was run: as §2
Rattus norvegicus [39] = assay: Mean uptake in lungs 5 hr after intravenous injection of 3 microCi (111 kBq); assay type: functional; how it was run: as §2
Rattus norvegicus [40] = assay: Mean uptake in muscle 1 hr after intravenous injection of 3 microCi (111 kBq) of the compound; assay type: functional, Muscle tissue; how it was run: as §2
Rattus norvegicus [41] = assay: Mean uptake in muscle 2 hr after intravenous injection of 3 microCi (111 kBq); assay type: functional, Muscle tissue; how it was run: as §2
Rattus norvegicus [42] = assay: Mean uptake in muscles 5 hr after intravenous injection of 3 microCi (111 kBq); assay type: functional, Muscle tissue; how it was run: as §2
Rattus norvegicus [43] = assay: Mean uptake in ovaries 1 hr after intravenous injection of 3 microCi (111 kBq) of the compound; assay type: functional, Female gonad; how it was run: as §2
Rattus norvegicus [44] = assay: Mean uptake in ovaries 2 hr after intravenous injection of 3 microCi (111 kBq); assay type: functional, Female gonad; how it was run: as §2
Rattus norvegicus [45] = assay: Mean uptake in ovaries 2 hr after intravenous injection of 3 microCi (111 kBq) in presence of 60 ug coinjected estradiol; assay type: functional, Female gonad; how it was run: as §2
Rattus norvegicus [46] = assay: Mean uptake in liver 1 hr after intravenous injection of 3 microCi (111 kBq) of the compound; assay type: functional; how it was run: as §2

`C[C@]12CC[C@@H]3c4ccc(O)cc4CC[C@H]3[C@@H]1CC[C@@]2(O)/C=C/[125I]` gave a Deiodination (Rattus norvegicus [1]) of 2%, a Deiodination (Rattus norvegicus [2]) of 2.1% and a Deiodination (Rattus norvegicus [3]) of 1.7%. It also gave a Deiodination (Rattus norvegicus [4]) of 4.4%, a PDK (Rattus norvegicus [5]) of 175 and a PDK (Rattus norvegicus [6]) of 72. For the same molecule, the Change (Rattus norvegicus [7]) was -41%, the “Uterus to blood ratio” value (Rattus norvegicus [7]) was 2.32 and the PDK (Rattus norvegicus [8]) was 35. For the same molecule, the PDK (Rattus norvegicus [9]) was 22, the PDK (Rattus norvegicus [10]) was 92 and the PDK (Rattus norvegicus [11]) was 11. The PDK (Rattus norvegicus [12]) was 9, the PDK (Rattus norvegicus [13]) was 73 and the PDK (Rattus norvegicus [14]) was 21. The PDK (Rattus norvegicus [15]) was 10, the PDK (Rattus norvegicus [16]) was 10 and the PDK (Rattus norvegicus [17]) was 17. The PDK (Rattus norvegicus [18]) was 38, the PDK (Rattus norvegicus [19]) was 12 and the PDK (Rattus norvegicus [20]) was 14. For the same molecule, the PDK (Rattus norvegicus [21]) was 71, the PDK (Rattus norvegicus [22]) was 27 and the PDK (Rattus norvegicus [23]) was 29. It also gave a PDK (Rattus norvegicus [24]) of 10, a PDK (Rattus norvegicus [25]) of 92 and a PDK (Rattus norvegicus [26]) of 16. The PDK (Rattus norvegicus [27]) was 27, the PDK (Rattus norvegicus [28]) was 10 and the PDK (Rattus norvegicus [29]) was 11. For the same molecule, the PDK (Rattus norvegicus [30]) was 4, the PDK (Rattus norvegicus [31]) was 2870 and the PDK (Rattus norvegicus [32]) was 2300. It also gave a PDK (Rattus norvegicus [33]) of 1331, a PDK (Rattus norvegicus [34]) of 106 and a PDK (Rattus norvegicus [35]) of 55. It also gave a PDK (Rattus norvegicus [36]) of 49, a PDK (Rattus norvegicus [37]) of 25 and a PDK (Rattus norvegicus [38]) of 28. For the same molecule, the PDK (Rattus norvegicus [39]) was 8, the PDK (Rattus norvegicus [40]) was 30 and the PDK (Rattus norvegicus [41]) was 11 and 13. For the same molecule, the PDK (Rattus norvegicus [42]) was 4, the PDK (Rattus norvegicus [43]) was 108 and the PDK (Rattus norvegicus [44]) was 43. It also gave a PDK (Rattus norvegicus [45]) of 39 and a PDK (Rattus norvegicus [46]) of 245.
